Results on 16 molecules are retold here after the M2OR odorant receptor database.

Conditions in all cases: stereoisomer not certain
Assay [1] deals with T1, UniProt L7MU75.
T1 sequence (whole entry): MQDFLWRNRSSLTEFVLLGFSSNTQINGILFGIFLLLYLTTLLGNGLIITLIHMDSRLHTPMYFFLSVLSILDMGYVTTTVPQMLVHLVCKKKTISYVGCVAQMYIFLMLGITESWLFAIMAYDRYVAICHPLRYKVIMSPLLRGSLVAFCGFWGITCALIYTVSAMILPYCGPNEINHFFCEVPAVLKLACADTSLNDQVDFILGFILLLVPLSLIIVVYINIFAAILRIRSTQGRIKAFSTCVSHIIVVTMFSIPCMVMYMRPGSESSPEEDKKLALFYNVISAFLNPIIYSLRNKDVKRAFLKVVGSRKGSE
An outline of the steps: (§1)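 Assay methods differ from source to source, frequently being transient luciferase assays in mammalian cell lines. For each receptor–molecule pair, the label responsive (active) applies when the original authors judged the measured signal statistically different from baseline, and non-responsive (inactive) applies otherwise.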

In assay [2] the target is T2, UniProt L7N210.
T2 sequence (whole entry): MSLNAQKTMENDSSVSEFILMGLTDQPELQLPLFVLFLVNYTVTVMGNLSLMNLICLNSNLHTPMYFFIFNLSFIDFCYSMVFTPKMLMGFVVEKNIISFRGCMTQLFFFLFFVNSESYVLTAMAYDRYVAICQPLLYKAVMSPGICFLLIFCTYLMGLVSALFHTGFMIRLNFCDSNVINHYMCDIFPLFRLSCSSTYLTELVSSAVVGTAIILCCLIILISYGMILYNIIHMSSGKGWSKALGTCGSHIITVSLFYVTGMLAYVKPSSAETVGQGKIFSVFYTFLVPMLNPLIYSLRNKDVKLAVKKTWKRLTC
In short, it runs like this:
as §1

In assay [3] the target is T3, UniProt Q3KPB0.
T3 sequence (whole entry): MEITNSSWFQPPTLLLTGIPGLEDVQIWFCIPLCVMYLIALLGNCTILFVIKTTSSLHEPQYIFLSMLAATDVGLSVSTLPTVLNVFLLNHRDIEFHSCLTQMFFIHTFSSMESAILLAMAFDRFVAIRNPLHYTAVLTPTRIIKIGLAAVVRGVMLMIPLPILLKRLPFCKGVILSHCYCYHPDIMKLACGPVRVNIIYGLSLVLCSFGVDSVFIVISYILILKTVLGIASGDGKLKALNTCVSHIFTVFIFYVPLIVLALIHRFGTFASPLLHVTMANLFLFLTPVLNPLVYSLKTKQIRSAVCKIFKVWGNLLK
In short, it runs like this:
as §1

Assay [4] has as its target T4, UniProt Q3U0P3.
T4 sequence (whole entry): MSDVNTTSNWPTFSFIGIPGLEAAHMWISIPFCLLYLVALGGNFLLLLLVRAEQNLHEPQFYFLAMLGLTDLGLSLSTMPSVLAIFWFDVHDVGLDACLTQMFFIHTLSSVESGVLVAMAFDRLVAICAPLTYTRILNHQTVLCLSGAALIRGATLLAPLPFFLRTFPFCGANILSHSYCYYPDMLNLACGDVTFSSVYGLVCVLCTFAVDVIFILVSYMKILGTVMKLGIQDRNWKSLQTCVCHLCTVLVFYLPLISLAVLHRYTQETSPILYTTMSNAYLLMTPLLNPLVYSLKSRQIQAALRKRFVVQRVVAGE
In short, it runs like this: as §1

Assay [5] deals with T5, UniProt Q7TQU8.
T5 sequence (whole entry): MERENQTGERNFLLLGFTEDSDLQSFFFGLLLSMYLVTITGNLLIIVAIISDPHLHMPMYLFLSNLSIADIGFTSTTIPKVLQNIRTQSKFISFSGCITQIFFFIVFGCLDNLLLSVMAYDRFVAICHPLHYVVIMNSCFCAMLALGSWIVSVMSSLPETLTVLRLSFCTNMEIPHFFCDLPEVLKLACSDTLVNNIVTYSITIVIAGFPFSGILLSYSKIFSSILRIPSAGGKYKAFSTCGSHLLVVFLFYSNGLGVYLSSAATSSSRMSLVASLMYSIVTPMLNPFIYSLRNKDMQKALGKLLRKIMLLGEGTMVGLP
In short, it runs like this: as §1

The target of assay [6] is T6, UniProt Q7TQV4.
T6 sequence (whole entry): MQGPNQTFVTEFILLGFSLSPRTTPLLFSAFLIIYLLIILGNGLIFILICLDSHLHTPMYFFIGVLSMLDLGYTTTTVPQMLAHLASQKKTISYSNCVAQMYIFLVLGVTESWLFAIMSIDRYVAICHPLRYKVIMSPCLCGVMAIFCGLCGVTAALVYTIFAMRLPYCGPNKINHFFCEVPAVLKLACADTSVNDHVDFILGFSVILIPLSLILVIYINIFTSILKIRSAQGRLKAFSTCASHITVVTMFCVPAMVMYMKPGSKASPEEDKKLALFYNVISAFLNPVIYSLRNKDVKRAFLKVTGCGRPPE
An outline of the steps:
as §1

The target of assay [7] is T7, UniProt Q7TR71.
T7 sequence (whole entry): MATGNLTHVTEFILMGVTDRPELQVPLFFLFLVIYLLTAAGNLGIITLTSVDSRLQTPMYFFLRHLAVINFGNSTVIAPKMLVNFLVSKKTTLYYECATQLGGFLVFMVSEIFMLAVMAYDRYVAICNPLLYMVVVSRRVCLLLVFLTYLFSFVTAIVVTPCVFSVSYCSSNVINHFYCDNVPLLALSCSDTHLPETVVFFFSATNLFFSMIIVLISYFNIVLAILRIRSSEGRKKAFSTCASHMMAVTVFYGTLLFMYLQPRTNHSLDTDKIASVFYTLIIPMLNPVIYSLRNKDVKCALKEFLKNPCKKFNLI
In short, it runs like this: as §1

For assay [8], the target named is T8, UniProt Q7TR79.
T8 sequence (whole entry): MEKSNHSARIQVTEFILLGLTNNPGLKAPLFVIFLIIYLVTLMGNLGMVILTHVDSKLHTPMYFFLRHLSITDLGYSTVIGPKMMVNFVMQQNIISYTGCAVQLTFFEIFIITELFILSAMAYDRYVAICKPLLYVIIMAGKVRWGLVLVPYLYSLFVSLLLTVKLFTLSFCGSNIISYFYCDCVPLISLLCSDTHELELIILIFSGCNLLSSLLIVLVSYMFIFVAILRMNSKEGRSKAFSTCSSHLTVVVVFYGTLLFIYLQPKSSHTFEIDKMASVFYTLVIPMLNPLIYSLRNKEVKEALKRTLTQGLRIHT
An outline of the steps: as §1

Assay [9] addresses T9, UniProt Q7TRA3.
T9 sequence (whole entry): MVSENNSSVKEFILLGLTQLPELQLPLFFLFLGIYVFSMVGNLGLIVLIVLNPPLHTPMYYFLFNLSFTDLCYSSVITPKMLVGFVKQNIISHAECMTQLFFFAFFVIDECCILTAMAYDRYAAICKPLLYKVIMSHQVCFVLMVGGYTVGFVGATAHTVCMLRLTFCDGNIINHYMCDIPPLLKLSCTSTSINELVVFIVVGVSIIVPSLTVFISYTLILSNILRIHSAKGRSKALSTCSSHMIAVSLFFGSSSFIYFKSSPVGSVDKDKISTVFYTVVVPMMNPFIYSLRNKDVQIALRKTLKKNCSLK
An outline of the steps: as §1

Assay [10] concerns the target T10, UniProt Q7TRE4.
T10 sequence (whole entry): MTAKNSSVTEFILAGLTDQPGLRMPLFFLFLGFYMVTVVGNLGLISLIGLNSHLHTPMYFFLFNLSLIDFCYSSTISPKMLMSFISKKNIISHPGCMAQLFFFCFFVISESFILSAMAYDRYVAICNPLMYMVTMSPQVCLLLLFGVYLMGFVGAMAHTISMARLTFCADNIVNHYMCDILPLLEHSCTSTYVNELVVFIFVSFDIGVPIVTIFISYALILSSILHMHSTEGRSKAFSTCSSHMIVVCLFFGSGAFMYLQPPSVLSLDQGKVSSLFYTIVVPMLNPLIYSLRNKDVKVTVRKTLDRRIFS
An outline of the steps:
as §1

The target of assay [11] is T11, UniProt Q7TRM0.
T11 sequence (whole entry): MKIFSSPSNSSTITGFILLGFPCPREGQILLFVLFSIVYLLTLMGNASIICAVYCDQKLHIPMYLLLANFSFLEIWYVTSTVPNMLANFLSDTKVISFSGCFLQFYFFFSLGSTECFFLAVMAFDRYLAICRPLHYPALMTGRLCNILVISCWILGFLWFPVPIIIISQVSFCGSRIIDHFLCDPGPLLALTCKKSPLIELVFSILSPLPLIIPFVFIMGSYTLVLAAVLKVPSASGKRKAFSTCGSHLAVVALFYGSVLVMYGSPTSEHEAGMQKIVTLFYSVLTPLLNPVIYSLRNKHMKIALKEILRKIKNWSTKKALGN
An outline of the steps: as §1

Assay [12] concerns the target T12, UniProt Q7TRN9.
T12 sequence (whole entry): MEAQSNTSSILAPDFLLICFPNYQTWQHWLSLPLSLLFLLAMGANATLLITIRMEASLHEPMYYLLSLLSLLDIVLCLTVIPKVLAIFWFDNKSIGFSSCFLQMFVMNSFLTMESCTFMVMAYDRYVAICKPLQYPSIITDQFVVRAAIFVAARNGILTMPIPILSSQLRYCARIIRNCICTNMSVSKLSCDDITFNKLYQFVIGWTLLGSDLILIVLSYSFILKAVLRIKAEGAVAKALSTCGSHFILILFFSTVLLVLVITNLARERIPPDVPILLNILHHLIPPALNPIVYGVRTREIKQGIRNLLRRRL
In short, it runs like this: as §1

In the case of `CCCC(=O)C(C)=O`, the “odorant receptor agonist call” value in [1], in assay [2], in assay [3], in [4], in assay [5] and in assay [6] was “inactive” throughout. In addition, the “odorant receptor agonist call” value in assay [7], in assay [8], in assay [9] and in assay [10] was “inactive” in each case.

`CCC(=O)C(=O)CC`: the “odorant receptor agonist call” value in assay [1], in assay [2], in assay [3], in assay [4], in assay [5] and in assay [6] was “inactive” throughout. Besides, the “odorant receptor agonist call” value in assay [7], in [8], in [9] and in [10] was “inactive” each time.

For `CCOC(=O)C(C)C`, the “odorant receptor agonist call” value in assay [1], in assay [2], in assay [3], in [4], in assay [5] and in assay [6] was “inactive” in each case. The “odorant receptor agonist call” value in [7], in assay [8], in [9] and in assay [10] was “inactive” throughout.

For `CC(=O)Oc1ccccc1`, the “odorant receptor agonist call” value in assay [1], in [2], in assay [3], in [4], in assay [5] and in assay [6] was “inactive” in each case. In addition, the “odorant receptor agonist call” value in [7], in assay [8], in [9] and in assay [10] was “inactive” in each case.

For the molecule `CC(=O)OCc1ccccc1`, the “odorant receptor agonist call” value in [1], in [2], in assay [3], in assay [4], in assay [5] and in assay [6] was “inactive” throughout. The “odorant receptor agonist call” value in assay [7], in assay [8], in assay [9] and in assay [10] was “inactive” in each case.

On to `CCCCCCCCCO`, for which the “odorant receptor agonist call” value in [1], in assay [2], in assay [3], in [4], in assay [5] and in assay [6] was “inactive” in each case. The “odorant receptor agonist call” value in assay [7], in [8], in assay [9], in assay [10] and in assay [11] was “inactive” in each case. Also, the “odorant receptor agonist call” value in [12] was “active”.

In the case of `O=C(c1ccccc1)c1ccccc1`, the “odorant receptor agonist call” value in assay [1] and in assay [9] was “active” throughout. In addition, the “odorant receptor agonist call” value in assay [2], in assay [3], in assay [4], in assay [5], in assay [6] and in assay [7] was “inactive” each time. Further, the “odorant receptor agonist call” value in assay [8] and in assay [10] was “inactive” in each case.

As to `CCCCCC(=O)CC`, the “odorant receptor agonist call” value in [1], in [2], in [3], in assay [4], in assay [5] and in assay [6] was “inactive” each time. The “odorant receptor agonist call” value in [7], in [8], in [9] and in [10] was “inactive” in each case.

Turning to `CCCCCOC(=O)CCCCC`, the “odorant receptor agonist call” value in [1], in [2], in assay [3], in [4], in [5] and in assay [6] was “inactive” each time. Also, the “odorant receptor agonist call” value in [7], in assay [8], in assay [9] and in [10] was “inactive” throughout.

On to `CCCCCC=O`, for which the “odorant receptor agonist call” value in [1], in assay [2], in assay [3], in assay [4], in [5] and in assay [6] was “inactive” each time. Besides, the “odorant receptor agonist call” value in assay [7], in assay [8], in assay [9] and in assay [10] was “inactive” throughout.

Take `c1ccccc1`: the “odorant receptor agonist call” value in assay [1], in [2], in [3], in assay [4], in [5] and in assay [6] was “inactive” each time. Moreover, the “odorant receptor agonist call” value in [7], in assay [8], in assay [9] and in assay [10] was “inactive” throughout.

With `C=C(CC)CCCC(C)(C)O`, the “odorant receptor agonist call” value in assay [1], in assay [2], in assay [3], in [4], in [5] and in assay [8] was “inactive” throughout.

As to `CCCCC(=O)O`, the “odorant receptor agonist call” value in assay [1], in assay [2], in assay [3], in assay [4], in assay [5] and in assay [6] was “inactive” throughout. The “odorant receptor agonist call” value in [7], in [8], in [9], in [10], in assay [11] and in assay [12] was “inactive” throughout.

Turning to `CC(C)=CCCC(C)=CCO`, the “odorant receptor agonist call” value in assay [1], in [2], in [3], in assay [4], in assay [5] and in [6] was “inactive” each time. In addition, the “odorant receptor agonist call” value in assay [7], in assay [8], in assay [9] and in [10] was “inactive” throughout.

For the molecule `C=C(C)C1CCC(C)C(=O)C1` (stereo not given), the “odorant receptor agonist call” value in assay [1], in assay [2], in assay [3], in [4], in [5] and in [6] was “inactive” in each case. Moreover, the “odorant receptor agonist call” value in assay [7], in [8], in [9] and in assay [10] was “inactive” throughout.

Regarding `CCC(=O)O`, the “odorant receptor agonist call” value in assay [1], in [2], in assay [3], in [4], in assay [5] and in assay [6] was “inactive” throughout. Besides, the “odorant receptor agonist call” value in [7], in assay [8], in [9] and in assay [10] was “inactive” each time.
